Results taken from the M2OR odorant receptor database.

Experiments:
Details in all cases: stereoisomer not certain
OR10A3 (Homo sapiens) = biological target: T1, OR10A3 (Homo sapiens) (UniProt P58181)
T1 sequence (whole entry): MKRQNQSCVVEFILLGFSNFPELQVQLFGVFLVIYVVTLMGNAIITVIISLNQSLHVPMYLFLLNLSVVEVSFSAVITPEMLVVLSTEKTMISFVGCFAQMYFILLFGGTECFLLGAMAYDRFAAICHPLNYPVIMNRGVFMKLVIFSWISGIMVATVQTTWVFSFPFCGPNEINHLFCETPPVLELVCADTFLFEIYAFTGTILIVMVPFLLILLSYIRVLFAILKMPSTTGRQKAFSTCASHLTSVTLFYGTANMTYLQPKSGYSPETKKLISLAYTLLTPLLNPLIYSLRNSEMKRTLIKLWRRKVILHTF
Outline: (§1)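 Transient luciferase assays in mammalian cell lines were common, though methods varied by source. The values come from published papers and their supplementary material, with extra details from the original authors when needed. Responsive refers to a measured signal the original authors judged statistically different from baseline, and non-responsive (inactive) to the remainder.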

OR10A4 (Homo sapiens) = biological target: T2, OR10A4 (Homo sapiens) (UniProt Q9H209)
T2 sequence (whole entry): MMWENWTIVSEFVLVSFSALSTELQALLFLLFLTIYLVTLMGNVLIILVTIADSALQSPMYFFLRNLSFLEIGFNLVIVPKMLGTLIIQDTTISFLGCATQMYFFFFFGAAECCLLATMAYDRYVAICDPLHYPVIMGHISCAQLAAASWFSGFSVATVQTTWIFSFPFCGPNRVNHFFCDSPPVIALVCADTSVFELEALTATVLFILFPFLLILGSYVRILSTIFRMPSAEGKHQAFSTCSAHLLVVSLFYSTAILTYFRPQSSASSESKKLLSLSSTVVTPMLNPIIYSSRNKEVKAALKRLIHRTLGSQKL
Outline: as §1

OR10A5 (Homo sapiens) = biological target: T3, OR10A5 (Homo sapiens) (UniProt Q9H207)
T3 sequence (whole entry): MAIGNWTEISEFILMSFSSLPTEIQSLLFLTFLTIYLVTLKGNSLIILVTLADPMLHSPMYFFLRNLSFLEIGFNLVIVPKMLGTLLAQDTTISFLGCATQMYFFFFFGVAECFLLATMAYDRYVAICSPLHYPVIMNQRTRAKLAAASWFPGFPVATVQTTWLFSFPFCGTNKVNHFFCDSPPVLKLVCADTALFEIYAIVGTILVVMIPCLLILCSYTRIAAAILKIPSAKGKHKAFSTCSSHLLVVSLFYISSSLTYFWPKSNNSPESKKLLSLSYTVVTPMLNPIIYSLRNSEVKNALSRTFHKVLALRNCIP
Outline: as §1

OR10A6 (Homo sapiens) = biological target: T4, OR10A6 (Homo sapiens) (UniProt Q8NH74)
T4 sequence (whole entry): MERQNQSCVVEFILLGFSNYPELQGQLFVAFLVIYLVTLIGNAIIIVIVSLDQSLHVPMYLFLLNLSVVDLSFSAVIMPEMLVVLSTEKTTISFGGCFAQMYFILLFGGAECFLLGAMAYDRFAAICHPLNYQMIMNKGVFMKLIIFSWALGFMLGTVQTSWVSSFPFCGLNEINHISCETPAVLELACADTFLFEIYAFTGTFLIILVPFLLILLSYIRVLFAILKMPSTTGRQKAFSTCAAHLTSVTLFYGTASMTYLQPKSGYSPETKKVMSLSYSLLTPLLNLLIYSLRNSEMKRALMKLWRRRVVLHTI
Outline: as §1

OR10A7 (Homo sapiens) = biological target: T5, OR10A7 (Homo sapiens) (UniProt Q8NGE5)
T5 sequence (whole entry): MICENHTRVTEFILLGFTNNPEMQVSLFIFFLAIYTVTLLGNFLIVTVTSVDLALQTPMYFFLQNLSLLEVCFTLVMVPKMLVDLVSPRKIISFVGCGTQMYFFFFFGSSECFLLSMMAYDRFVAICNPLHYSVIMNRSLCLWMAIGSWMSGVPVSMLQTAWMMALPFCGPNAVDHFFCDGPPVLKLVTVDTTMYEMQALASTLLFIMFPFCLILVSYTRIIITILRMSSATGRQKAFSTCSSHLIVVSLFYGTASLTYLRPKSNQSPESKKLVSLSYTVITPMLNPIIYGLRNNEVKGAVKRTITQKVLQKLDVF
Outline: as §1

OR10AD1 (Homo sapiens) = biological target: T6, OR10AD1 (Homo sapiens) (UniProt Q8NGE0)
T6 sequence (whole entry): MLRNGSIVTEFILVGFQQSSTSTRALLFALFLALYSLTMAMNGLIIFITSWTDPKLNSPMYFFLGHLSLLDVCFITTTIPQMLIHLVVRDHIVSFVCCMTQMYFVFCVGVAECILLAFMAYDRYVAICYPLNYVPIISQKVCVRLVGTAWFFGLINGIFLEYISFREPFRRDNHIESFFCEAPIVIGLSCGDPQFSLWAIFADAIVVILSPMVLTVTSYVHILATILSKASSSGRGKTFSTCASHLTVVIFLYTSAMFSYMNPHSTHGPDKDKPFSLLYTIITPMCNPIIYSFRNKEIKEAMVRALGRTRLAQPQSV
Outline: as §1

OR10AG1 (Homo sapiens) = biological target: T7, OR10AG1 (Homo sapiens) (UniProt Q8NH19)
T7 sequence (whole entry): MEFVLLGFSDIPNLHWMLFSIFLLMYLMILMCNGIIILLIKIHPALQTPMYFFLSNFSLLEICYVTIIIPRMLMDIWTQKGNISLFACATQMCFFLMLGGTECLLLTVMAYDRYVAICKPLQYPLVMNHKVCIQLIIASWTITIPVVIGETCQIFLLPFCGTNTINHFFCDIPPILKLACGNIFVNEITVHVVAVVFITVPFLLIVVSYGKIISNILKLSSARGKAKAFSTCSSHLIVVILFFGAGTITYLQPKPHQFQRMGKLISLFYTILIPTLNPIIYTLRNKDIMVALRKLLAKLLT
Outline: as §1

OR10C1 (Homo sapiens) = biological target: T8, OR10C1 (Homo sapiens) (UniProt Q96KK4)
T8 sequence (whole entry): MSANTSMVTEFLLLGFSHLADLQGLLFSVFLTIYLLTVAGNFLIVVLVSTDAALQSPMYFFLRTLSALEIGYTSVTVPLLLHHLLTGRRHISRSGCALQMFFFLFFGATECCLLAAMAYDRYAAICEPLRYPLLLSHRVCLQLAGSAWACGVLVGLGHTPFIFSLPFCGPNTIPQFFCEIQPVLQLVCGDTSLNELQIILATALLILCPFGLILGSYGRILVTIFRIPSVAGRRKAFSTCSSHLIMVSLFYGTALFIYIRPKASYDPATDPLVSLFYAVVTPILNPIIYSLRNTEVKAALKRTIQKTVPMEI
Outline: as §1

OR10D3 (Homo sapiens) = biological target: T9, OR10D3 (Homo sapiens) (UniProt Q8NH80)
T9 sequence (whole entry): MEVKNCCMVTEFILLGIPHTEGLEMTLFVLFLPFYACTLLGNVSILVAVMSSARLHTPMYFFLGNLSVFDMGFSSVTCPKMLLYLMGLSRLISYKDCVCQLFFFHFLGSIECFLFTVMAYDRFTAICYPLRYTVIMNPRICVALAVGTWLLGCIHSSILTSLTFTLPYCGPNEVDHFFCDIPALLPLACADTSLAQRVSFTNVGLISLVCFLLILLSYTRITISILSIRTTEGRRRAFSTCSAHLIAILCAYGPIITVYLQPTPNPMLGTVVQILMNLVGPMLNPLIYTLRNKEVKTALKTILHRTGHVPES
Outline: as §1

Measured: odorant receptor agonist call;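 note: active if original authors judged signal statistically different from baseline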

CC1=NC(C)C(C)S1 (centres undefined)
inactive: all assays above
